# In the library only some 5.5% were active in any assay of this set; here they are far more common.
# KCC2 mod = KCC2 (human) Cl- transport modulation | Q9H2X9 | KCC2 cells, thallium flux FluoZin-2 fluorescence | B-score of Tl+ flux slope (higher = more flux/activation; lower = inhibition) at 10 µM | 190,000 tested, 2.2% active | AID 1456;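 active = thallium flux slope and its plate-corrected score both differing from the plate sample mean at a set confidence after two filtering rounds, in either direction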;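 note: slope of fluorescence scaled to starting intensity during 10 to 20 s after thallium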
# Yeast lifespan up = extends the lifespan of yeast | S. cerevisiae growth with nicotinamide, OD615; deaD strain in restrictive glucose medium | inhibition of the nicotinamide effect, % at 10 µM | 130,000 tested, 0.68% active | AID 775;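 active = inhibition above a set limit, placed 3 SD over the median of all compounds, cut at about 26% in these data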;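 note: 0% = nicotinamide-treated wells and 100% = cells grown without nicotinamide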
#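 assay system = DeaD-strain S. cerevisiae | buffer or medium = restrictive glucose medium | reagent = 1.5 mM nicotinamide | compound = 10 µM single point, 0.25% DMSO | incubation = 48 h compound exposure at 30 °C, humidified | signal = OD615 measurement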
# RAM network inh = yeast RAM network inhibition | S. cerevisiae dse1pr::URA3 reporter, 5-FOA growth OD615, 2 d; analog-sensitive cbk1-as2 kinase mutant strain | inhibition, % at 50 µM | 190,000 tested, 1.8% active | AID 868;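 active = inhibition above a set limit, 3 SD over mean compound inhibition, cut at about 8.4% in these data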;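 note: 0% = DMSO-only wells with no growth and 100% = 10 µM 1-NA-PP1 full growth; inhibition rescues growth on 5-FOA so higher OD means more RAM inhibition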
# WT yeast gro inh = growth inhibition of WT yeast, mitochondrial fusion screen; mitochondrial fusion phenotypic screen, WT strain; inhibition, % at 10 µM; 190,000 tested, 2.1% active; in the data active = inhibition above about 58%; tested in S. cerevisiae
# BB579 growth dn = chemicals that inhibit yeast BB579 growth in restrictive medium (lifespan-shortening candidates) | S. cerevisiae BB579 growth, OD615, 48 h | inhibition, % at 10 µM | 140,000 tested, 0.51% active | AID 804;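 active = inhibition above a set limit, 3 SD over the mean compound inhibition, cut at about 44% in these data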
#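 Assay system – yeast BB579 (DeaD) · Dosing – single compound dose of 10 µM, 0.25% DMSO final · Detection – OD615 turbidity measurement · Buffer or medium – CSMM-D restrictive synthetic medium containing dextrose (glucose) · Benchmarks – positive control amphotericin B 10 µg/mL · Incubation – 48 h exposure, 30 °C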
# KCC2 secondary = confirmation of human KCC2 transport modulators. shares compounds with KCC2 mod. 3,700 tested, 15% active. HEK293-KCC2, thallium flux, FluoZin2 fluorescence; active compounds read high. normalised thallium flux (F/F0 slope) at 10 µM;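 active = thallium flux slope above the same plate's solvent-only control mean plus 3 SD; inconclusive = the two replicate wells disagree; inactive = no significant difference from solvent-only control wells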
# KCC2 bumet counter = thallium flux persisting under bumetanide in KCC2 cells, counter-screen secondary assay; shares compounds with KCC2 mod; HEK293-KCC2 + bumetanide/ouabain, thallium flux FluoZin2; active compounds read high; normalized thallium flux at 10 µM; 3,700 tested, 49% active;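 active = thallium entry rate above the same plate's blocked-transporter control wells by more than 3 SD; inconclusive = the two repeat wells disagree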;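 note: raw slope of fluorescence over initial fluorescence between 10 and 20 s after thallium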
# KCC2 sec2 = confirmation of human KCC2 transport modulators; shares compounds with KCC2 mod; HEK293-KCC2, thallium flux FluoZin2 fluorescence; actives lie on both sides; F/F0 rise rate, 10–20 s post-thallium; normalized thallium flux at 10 µM; 3,700 tested, 23% active; AID 1715;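 active = thallium flux slope more than 3 SD above or below the plate's solvent-only control mean, mostly below; inconclusive = the two repeat wells disagreed; inactive = no significant shift from solvent-only controls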;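 note: raw slope with 0.1% DMSO as baseline and bumetanide as block control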
# HEK293 Tl flux = parental HEK flux effect, counter-screen; thallium flux rate (normalised fluorescence) at 10 µM; 3,700 tested, 46% active; shares compounds with KCC2 mod; AID 1716; HEK293 parental cells, thallium flux FluoZin2, ouabain; baseline-ratio fluorescence slope, 10–20 s after thallium;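 active = thallium flux rate significantly above the same plate's solvent-only control wells, beyond their mean plus 3 SD; inconclusive = the two replicate wells gave conflicting results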
# KCC2 retest ouab = modulates human KCC2 on retest with ouabain. shares compounds with KCC2 mod. HEK293-KCC2, thallium flux FluoZin2 fluorescence; bidirectional: low = inhibitor, high = activator. raw Tl+ flux slope (below DMSO = inhibition, above = activation) at 10 µM. 3,700 tested, 48% active;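 active = thallium flux slope beyond 3 SD from same-plate DMSO control mean in most replicates, usually higher, sometimes lower; inconclusive = repeat tests gave conflicting results; inactive = no significant difference from controls in most replicates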;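 note: slope of initial-normalized fluorescence between seconds 10 and 20 after thallium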
# HEK counter2 = parental HEK flux effect, counter-screen 2; thallium flux slope at 10 µM; HEK293 parental, thallium flux FluoZin-2 fluorescence slope; 3,700 tested, 33% active; shares compounds with KCC2 mod;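 active = thallium flux slope above the same plate's solvent-control mean plus 3 SD in both duplicate wells; inconclusive = duplicate wells that disagreed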;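 note: run without ouabain in cells lacking the KCC2 cotransporter; slope of fluorescence scaled to its starting value between 10 and 20 s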
# An asterisk follows results filed as active; ? = inconclusive; / = not tested or not shown.
SMILES,KCC2 mod,Yeast lifespan up,RAM network inh,WT yeast gro inh,BB579 growth dn,KCC2 secondary,KCC2 bumet counter,KCC2 sec2,HEK293 Tl flux,KCC2 retest ouab,HEK counter2
CN1C(=S)SC2CS(=O)(=O)CC21 (stereo not drawn),0.028,/,/,/,/,/,/,/,/,/,/
CNC(=O)CN(c1cccc(Br)c1)S(C)(=O)=O,1.8,-5,0,-4,-23,0.015,0.0045,0.027,0.0074,0.016,0.011
C=CCn1c(SCC(=O)Nc2cccc3ccccc23)nnc1-c1cnccn1,-3*,-18,0,11,-51,0.0083,?,0.032,0.0069,0.021,0.01
O=C(NCc1cccnc1)c1ccc(COc2ccccc2Cl)o1,-2,/,0,-7,/,/,/,/,/,/,/
O=C(NC(=S)Nc1nc(-c2ccccc2)cs1)c1ccco1,16*,/,5,5,/,?,0.045*,0.03,0.02*,0.032*,0.012*
COc1ccc(OC)c(-c2csc(NC(=O)c3ccc4c(c3)OCO4)n2)c1,6.7*,/,3,26,/,0.01,0.0053,0.033,0.0083,0.02,0.01
O=c1cnnc(N/N=C/C2CC=CCC2)[nH]1 (stereo not drawn),1,/,1,6,/,/,/,/,/,/,/
CCOC(=O)c1c(NC(=S)Nc2ccccc2)sc2c1CC(C)(C)SC2,2.1,-5,3,9,-19,/,/,/,/,/,/
COc1cccc(Oc2nnnn2-c2ccccc2)c1,-0.14,-9,0,11,-10,/,/,/,/,/,/
CCn1c(NN)nc2sc3c(c2c1=O)CCC3,6*,-7,0,-4,-38,0.014*,0.019*,0.035,0.018*,0.03*,?
CC1CCCN(C(=O)c2cccc(S(=O)(=O)Nc3cc(C(F)(F)F)ccc3Cl)c2)C1 (stereo not drawn),-3.7*,15,2,26,-7,0.0078,0.0051,0.033,0.0076,0.015*,0.011
CCCn1c(=S)[nH]c2cc(OC)c(OC)cc2c1=O,11*,-4,2,-4,-3,0.013*,0.022*,0.034,?,?,?
O=C1CNC(=S)N1CCc1ccccc1Cl,0.0092,/,/,/,/,/,/,/,/,/,/
Cc1cccc(N2CCN(C(=O)CCCn3c(=S)[nH]c4cc5c(cc4c3=O)OCO5)CC2)c1C,/,-17,6,-6,-42,0.0075,0.012*,0.03,?,?,?
COc1cc(OC)c(C(=O)/C=C/c2ccccc2)c(O)c1O,-1.5*,/,/,/,/,0.0059,?,0.026*,0.007,?,0.011
O=C(/C=C/c1cccc([N+](=O)[O-])c1)NCc1ccc2c(c1)OCO2,0.035,-2,0,15,-23,/,/,/,/,/,/
CCNC(=S)N/N=C/c1ccc(OCC(=O)Nc2ccc(C)cc2)cc1,0.32,-9,3,-25,-27,/,/,/,/,/,/
NS(=O)(=O)c1ccc(NC(=O)NC2CCCCC2)cc1,3.2*,-7,3,5,-53,0.0093,0.0061,0.031,0.0081,0.019,0.01
COCc1ccc(C(=O)NC(C)c2cnn(-c3ccccc3C)c2C)o1 (stereo not drawn),-0.37,/,1,-13,/,/,/,/,/,/,/
CCOc1ccc2c(c1)C(=NNC(=O)c1ccncc1)c1cc(OCC)ccc1-2,30*,10,4,-1,-24,0.015*,0.033*,0.032,0.018*,0.079*,0.012*
